# Laboratory results published in ChEMBL document CHEMBL1152919, “Chloro-oxime derivatives as novel small molecule chaperone amplifiers” (Bioorg Med Chem Lett, 2009).
# Several values for one entry are separate records, joined by “and”; a condition that tells them apart may be missing. Identical values can stand only once. Activity calls are given as the source filed them. The rule behind the calls is not given here.
# Columns and labels:
# HeLa [1] = experiment: Stimulation of human HeLa cells proliferation upto 20 uM by Click-iT assay; type: functional, cell-based
# Procedure, shortened: (§1)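 Click-iT cell proliferation assay, run on HeLa and SK-N-SH cells across 0–20 µM compound.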
# [2] = target: T1, Heat shock factor protein 1 (Homo sapiens) (UniProt Q00613); experiment: Transcriptional activation of HSF1 in human HeLa cells assessed as granule formation treated for 3 hrs at 37 degC without heat shock by immunocytochemical staining
# T1 sequence (whole entry): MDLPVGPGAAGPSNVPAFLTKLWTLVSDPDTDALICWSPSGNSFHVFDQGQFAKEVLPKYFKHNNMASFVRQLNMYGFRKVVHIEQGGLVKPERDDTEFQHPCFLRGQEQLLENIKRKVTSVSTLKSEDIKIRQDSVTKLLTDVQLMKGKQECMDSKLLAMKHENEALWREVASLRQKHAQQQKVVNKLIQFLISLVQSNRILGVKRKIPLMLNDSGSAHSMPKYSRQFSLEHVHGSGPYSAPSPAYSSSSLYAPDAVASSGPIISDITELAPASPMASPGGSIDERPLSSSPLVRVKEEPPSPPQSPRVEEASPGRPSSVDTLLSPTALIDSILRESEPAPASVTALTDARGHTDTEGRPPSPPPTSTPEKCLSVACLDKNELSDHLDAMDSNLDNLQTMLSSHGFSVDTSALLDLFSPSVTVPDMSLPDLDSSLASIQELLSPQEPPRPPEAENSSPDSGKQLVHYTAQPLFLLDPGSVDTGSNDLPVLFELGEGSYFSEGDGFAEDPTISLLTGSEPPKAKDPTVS
# SK-N-SH [3] = experiment: Cytoprotective activity against 26S proteasome inhibitor MG132-induced stress in human SK-N-SH cells assessed as cell viability treated 1 hr before MG132 challenge measured after 24 hrs; type: functional, cell-based
# Procedure, shortened: (§2)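 SK-N-SH cells, 12,500/well, exposed to compound 1 h ahead of MG-132 (5 µM final), then 24 h. Viability by ATPlite-1step luminescence; increased ATP% = (RLU compound − RLU DMSO)/RLU DMSO ×100, with DMSO as negative control. Tested 0.3–80 µM in twofold steps; EC50 from nonlinear regression curve fit; max cytoprotection >60% scored active.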
# [4] = Cytotoxicity against human SK-N-SH cells by MTS assay; type: cell-based
# Procedure, shortened: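 SK-N-SH cells, 14,000/well, seeded in DMEM with 10% FBS 18 h before compound (1:200 dilution; final 0.3–80 µM). MTS read-out; % inhibition = (MTS DMSO − MTS compound)/MTS DMSO ×100; CC50 by nonlinear regression; average SD across runs 14%.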
# [5] = Cytotoxicity against human HeLa cells by MTS assay; type: cell-based
# SK-N-SH [6] = experiment: Decrease in human SK-N-SH cells proliferation upto 20 uM by Click-iT assay; type: functional, cell-based; procedure, shortened: as §1
# [7] = target: T2, Heat shock factor protein 1 (Homo sapiens, UniProt Q00613); experiment: Transcriptional activation of HSF1 in heat shock stress-induced human HeLa cells assessed as granule formation at 80 uM treated 1 hr before heat shock challenge measured after 2 hrs by immunocytochemical staining; type: cell-based
# T2 sequence (Q00613 whole entry): T1 sequence (whole entry)
# [8] = target: T1, Heat shock factor protein 1 (Homo sapiens); experiment: Transcriptional activation of HSF1 in heat shock stress-induced human HeLa cells assessed as granule formation treated 1 hr before heat shock challenge measured after 2 hrs by immunocytochemical staining; type: cell-based
# Procedure, shortened: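 HeLa cells given compound 1 h, then heat shock at 41 °C for 2 h without recovery; HSF1 immunocytochemical staining, quantified by high-content imaging. Range 0.3–80 µM, twofold dilution, 200-fold overall.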
# PC-12 = experiment: Cytoprotective activity against tunicamycin-induced endoplasmic reticulum stress in rat PC12 cells assessed as viability after 43 hrs relative to control; type: functional
# Procedure, shortened: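 PC12 cells, 5000/well, differentiated with NGF (50 ng/ml final) for 5–7 days until neurites appear. Compound (1:20 dilution) given together with tunicamycin (750 ng/mL final) for 43 h at 37 °C. Viability by ATPlite; ATP increase expressed against the DMSO plus tunicamycin control.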
# HeLa [9] = experiment: Cytotoxicity against human HeLa cells at 80 uM by MTS assay; type: cell-based
# SK-N-SH [10] = experiment: Cytoprotective activity against MG132-induced stress in human SK-N-SH cells assessed as survivality treated 1 hr before MG132 challenge measured after 24 hrs relative to control; type: functional; procedure, shortened: as §2
# HeLa [11] = experiment: Increase in HSP70 expression in heat shock stress-induced human HeLa cells assessed as granule formation after 2 hrs of recovery time by immunocytochemical staining; type: functional, cell-based
# Procedure, shortened: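 HeLa cells heat-shocked at 41 °C; HSP70 immunocytochemical staining 2 h after heat shock; automated image acquisition, quantifying HSP70 granule count and total granule area.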
# [12] = Homo sapiens, SK-N-SH, read-out: EC50
SMILES,Activity [2],EC50 (SK-N-SH [3]; [12]) [µM],CC50 [4] [µM],CC50 [5] [µM],further results
CCCN(CC(O)CO/N=C(\Cl)c1nc2ccccc2o1)C(C)C (stereo not drawn),inactive,8.9,50.4,57.6,Activity (HeLa [1]): inactive; Activity (SK-N-SH [6]): Active
OC(CO/N=C(\Cl)c1nc2ccc(Cl)cc2o1)CN1CCCCC1 (stereo not drawn),inactive,9,20,44.2,–
CCC(C)N(CC(O)CO/N=C(\Cl)c1nc2ccccc2o1)C(C)CC (stereo not drawn),inactive,20.9,54.2,–,Activity [7]: 62% and 25%; Activity [8]: inactive
OC(CO/N=C/c1nc2ccccc2o1)CN1CCCCC1 (stereo not drawn),–,–,> 80,> 80,EC50 (SK-N-SH [3]; sk-n-sh): Not Active
CC1CCCC(C)N1CC(O)CO/N=C(\Cl)c1nc2ccccc2o1 (stereo not drawn),inactive,11.1,36.2,78.9,–
CC(=O)NCC(O)CO/N=C(\Cl)c1nc2ccccc2o1 (stereo not drawn),–,41.9,> 80,> 80,–
CCN(CC)CC(O)CO/N=C(\Cl)c1nc2ccccc2o1 (stereo not drawn),inactive,10.2,36.2,–,–
OC(CO/N=C(\Cl)c1nc2ccc(F)cc2o1)CN1CCCCC1 (stereo not drawn),inactive,11,37.3,> 80,–
CS(=O)(=O)NCC(O)CO/N=C(\Cl)c1nc2ccccc2o1 (stereo not drawn),–,39.3,> 80,48.5,–
Cl/C(=N\OCCCN1CCCCC1)c1nc2ccccc2o1,–,58.7,> 80,> 80,–
Cc1ccc2nc(/C(Cl)=N/OCC(O)CN3CCCCC3)oc2c1 (stereo not drawn),inactive,6.1,28,18.8,–
OC(CO/N=C(\Cl)c1cc2ccccc2o1)CN1CCCCC1 (stereo not drawn),–,–,> 80,> 80,EC50 (SK-N-SH [3]; sk-n-sh): Not Active
OC(CO/N=C(\Cl)c1cc2ccccc2s1)CN1CCCCC1 (stereo not drawn),–,–,67.7,> 80,EC50 (SK-N-SH [3]; sk-n-sh): Not Active
CC(C)N(CCCF)CC(O)CO/N=C(\Cl)c1nc2ccccc2o1 (stereo not drawn),inactive,10.1,46,33.8,–
OC(CO/N=C(\Cl)c1nc2ccccc2s1)CN1CCCC1 (stereo not drawn),inactive,–,31.1,60.1,EC50 (SK-N-SH [3]; sk-n-sh): Not Active
CCCCN(CCCC)CC(O)CO/N=C(\Cl)c1nc2ccccc2o1 (stereo not drawn),inactive,22.3,41,> 80,–
OC(CO/N=C(\Cl)c1nc2ccccc2s1)CN1CCCCC1 (stereo not drawn),inactive,13.5,26.5,49.1,–
Cc1ccc2oc(/C(Cl)=N/OCC(O)CN3CCCCC3)nc2c1 (stereo not drawn),inactive,9.5,34.6,–,–
OC(CO/N=C(\Cl)c1nc2cc(Cl)ccc2o1)CN1CCCCC1 (stereo not drawn),inactive,6.3,23.2,31.4,–
CN(C)S(=O)(=O)c1ccc2nc(/C(Cl)=N/OCC(O)CN3CCCCC3)oc2c1 (stereo not drawn),inactive,7.9,42.4,45.1,–
CC(C)N(CC(O)CO/N=C(\Cl)c1nc2ccccc2o1)C(C)C (stereo not drawn),inactive,14.7,30.8,45,Activity (PC-12): >150% and 300%
OC(CO/N=C(\Cl)c1nc2ccccc2o1)CN1CCC(F)CC1 (stereo not drawn),inactive,18.8,52.6,–,Inhibition (HeLa [9]): 35%; Activity [7]: 63%

SMILES,Activity [2],EC50 (SK-N-SH [3]; [12]) [µM],CC50 [4] [µM],CC50 [5] [µM],further results
OC(CO/N=C(\Cl)c1nc2cccc(F)c2o1)CN1CCCCC1 (stereo not drawn),inactive,3.8,16.9,19.3,–
OC(CO/N=C(\Cl)c1nc2c(ccc3ccccc32)o1)CN1CCCCC1 (stereo not drawn),inactive,5.2,17.4,18.9,–
OC(CO/N=C(\Cl)c1nc2ccccc2o1)CN1CCCCC1 (stereo not drawn),–,15.7,26,41.7,"Activity (SK-N-SH [10]): 90.6%; Activity [8]: 58%; Activity (HeLa [11]): 51%; EC50 (HeLa [11]; Homo sapiens, HeLa, 2 h): 32.9 µM; Activity (HeLa [1]): inactive; Activity (PC-12): >200%; Activity (SK-N-SH [6]): Active"
CC1CC(C)CN(CC(O)CO/N=C(\Cl)c2nc3ccccc3o2)C1 (stereo not drawn),inactive,9.3,34,55.3,–
OC(CO/N=C(\Cl)c1nc2ccccc2o1)CN1CCOCC1 (stereo not drawn),–,61.7,> 80,> 80,–
CC(C)N(CC(O)CO/N=C(\Cl)c1nc2ccccc2o1)CC1CC1 (stereo not drawn),inactive,6.3,32.7,24.4,–
OC(CO/N=C(\Cl)c1nc2ccccc2o1)CN1CCC(F)(F)CC1 (stereo not drawn),inactive,26.4,> 80,> 80,Activity [7]: 49%
OC(CO/N=C(\Cl)c1nc2cc(F)ccc2o1)CN1CCCCC1 (stereo not drawn),inactive,12,62.4,> 80,–
CCCN(CC)CC(O)CO/N=C(\Cl)c1nc2ccccc2o1 (stereo not drawn),inactive,12.4,42.1,40.7,–
OC(CO/N=C(\Cl)c1nc2c(F)cccc2o1)CN1CCCCC1 (stereo not drawn),inactive,6.9,20.3,40.2,–
CCS(=O)(=O)c1ccc2oc(/C(Cl)=N/OCC(O)CN3CCCCC3)nc2c1 (stereo not drawn),inactive,5.9,44.2,41.4,–
CCCN(CCC)CC(O)CO/N=C(\Cl)c1nc2ccccc2o1 (stereo not drawn),inactive,10.2,46.4,–,–
O=C(NCC(O)CO/N=C(\Cl)c1nc2ccccc2o1)N1CCCCC1 (stereo not drawn),inactive,43.6,59.6,46.9,Activity [7]: 28%; Activity [8]: inactive
C/C(=N\OCC(O)CN1CCCCC1)c1nc2ccccc2o1 (stereo not drawn),–,–,> 80,> 80,EC50 (SK-N-SH [3]; sk-n-sh): Not Active
CC(C)N(CCO)CC(O)CO/N=C(\Cl)c1nc2ccccc2o1 (stereo not drawn),inactive,8.2,30.6,50.2,–
CO/C(=N\OCC(O)CN1CCCCC1)c1nc2ccccc2o1 (stereo not drawn),–,–,> 80,> 80,EC50 (SK-N-SH [3]; sk-n-sh): Not Active
CC(C)(C)NCC(O)CO/N=C(\Cl)c1nc2ccccc2o1 (stereo not drawn),inactive,–,24.7,55.4,Activity [8]: inactive; EC50 (SK-N-SH [3]; sk-n-sh): Not Active
OC(CO/N=C(\Cl)c1nc2ccccc2o1)CN1CCCC(F)C1 (stereo not drawn),inactive,20,49.8,52.7,–
O=C(NOCC(O)CN1CCCCC1)c1nc2ccccc2o1 (stereo not drawn),–,–,> 80,> 80,EC50 (SK-N-SH [3]; sk-n-sh): Not Active
CC(C)N(CC(O)CO/N=C(\Cl)c1nc2ccccc2o1)C(C)(C)C (stereo not drawn),inactive,9.9,40.3,30.8,–
OC(CO/N=C(/c1nc2ccccc2o1)C(F)(F)F)CN1CCCCC1 (stereo not drawn),–,–,> 80,> 80,EC50 (SK-N-SH [3]; sk-n-sh): Not Active
